We go through two molecules from ChEMBL document CHEMBL4825663 (J Med Chem, 2021).

Molecules are shown by their SMILES.

Series [1] addresses ATP-binding cassette sub-family C member 3 (Homo sapiens, UniProt O15438). As to the kind of experiment: Inhibition of […]-stimulated MRP3 ATPase activity (unknown origin) in presence of GSH.
Series [2] addresses T1, Solute carrier family 22 member 6 (Homo sapiens, UniProt Q4U2R8).
T1 sequence (Q4U2R8 whole entry): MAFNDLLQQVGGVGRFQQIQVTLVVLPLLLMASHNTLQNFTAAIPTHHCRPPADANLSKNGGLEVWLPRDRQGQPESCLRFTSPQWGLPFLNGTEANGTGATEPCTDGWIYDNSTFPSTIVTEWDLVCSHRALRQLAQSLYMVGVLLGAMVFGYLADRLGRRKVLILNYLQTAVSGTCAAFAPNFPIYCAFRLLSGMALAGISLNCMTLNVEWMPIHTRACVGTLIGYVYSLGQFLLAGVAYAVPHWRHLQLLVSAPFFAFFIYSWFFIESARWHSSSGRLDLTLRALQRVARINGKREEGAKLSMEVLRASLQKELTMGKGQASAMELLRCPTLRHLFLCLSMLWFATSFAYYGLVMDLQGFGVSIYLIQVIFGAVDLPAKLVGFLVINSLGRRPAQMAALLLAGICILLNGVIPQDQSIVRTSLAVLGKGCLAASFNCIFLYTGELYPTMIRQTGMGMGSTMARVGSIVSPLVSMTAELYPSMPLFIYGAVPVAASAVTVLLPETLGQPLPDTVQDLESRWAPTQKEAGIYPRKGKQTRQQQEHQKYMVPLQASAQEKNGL
As to the kind of experiment: Inhibition of human OAT1 assessed as reduction in intracellular probe substrate accumulation upto 100 uM by microplate scintillation counter analysis relative to control. It is filed as cell-based. The essentials:
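Cellular uptake-inhibition assays used Chinese hamster ovary, HEK293 or MDCKII cells stably expressing the respective human SLC transporter, run alongside the corresponding control cells. Inhibitor was tested at concentrations up to 100 μM.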

Series [3] is described as follows: AUClast in Sprague-Dawley rat at 10 mg/kg, po measured upto 48 hrs by LC-MS/MS analysis. It counts as ADME, organism-based. More on the design: route oral, dose 10 mg/kg, time <=48. The following applies: in vivo. The essentials: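 Single dose in male Sprague-Dawley rats and male Beagle dogs (n = 3 per species), given 3 mg/kg IV or 10 mg/kg PO. Plasma was sampled to derive Cmax, Tmax, T1/2 and AUClast by each route. Oral bioavailability (F) was calculated from the PO and IV AUClast.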

Series [4] concerns the target Cytochrome P450 3A4 (Homo sapiens, UniProt P08684). As to the kind of experiment: Drug metabolism assessed as human CYP3A4-mediated metabolism. The following applies: recombinant enzyme. It counts as ADME.
For series [5], the target named is T2, Cytochrome P450 1A2 (Homo sapiens, UniProt P05177).
T2 sequence (P05177 whole entry): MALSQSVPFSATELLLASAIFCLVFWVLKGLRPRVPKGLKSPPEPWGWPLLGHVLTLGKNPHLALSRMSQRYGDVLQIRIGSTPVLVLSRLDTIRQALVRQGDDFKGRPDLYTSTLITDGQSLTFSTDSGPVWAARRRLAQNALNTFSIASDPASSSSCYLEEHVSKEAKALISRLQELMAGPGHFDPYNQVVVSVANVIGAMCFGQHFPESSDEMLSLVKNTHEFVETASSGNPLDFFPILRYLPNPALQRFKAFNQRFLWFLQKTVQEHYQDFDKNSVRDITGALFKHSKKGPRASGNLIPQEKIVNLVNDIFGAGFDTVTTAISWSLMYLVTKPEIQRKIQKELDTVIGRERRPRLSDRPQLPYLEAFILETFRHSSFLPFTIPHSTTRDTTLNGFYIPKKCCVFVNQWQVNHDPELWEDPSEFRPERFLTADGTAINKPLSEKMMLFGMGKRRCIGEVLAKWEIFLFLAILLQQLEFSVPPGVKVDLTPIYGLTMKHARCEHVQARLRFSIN
As to the kind of experiment: Drug metabolism assessed as human CYP1A2-mediated metabolism. It counts as ADME. To be noted: recombinant enzyme.

The nature of series [6]: Toxicity in Beagle dog assessed as enlargement of lymph nodes at >= 100 mg/kg, po and measured after 13 weeks. It counts as organism-based, Canis lupus familiaris. To be noted: in vivo, 2184 h.
Series [7] can be described thus: Drug distribution in Beagle dog bile. It is filed as ADME, tissue-based, Canis lupus familiaris. The following applies: in vivo.
Series [8] is described as follows: Clearance in Sprague-Dawley rat at 6 mg/kg, iv measured upto 24 hrs by LC-MS/MS analysis. It counts as ADME, organism-based. The following applies: in vivo.
A short description of series [9]: Volume of distribution in Sprague-Dawley rat at 6 mg/kg, iv measured upto 24 hrs by LC-MS/MS analysis. It counts as ADME, organism-based. To be noted: in vivo.
A short description of series [10]: Cmax in Sprague-Dawley rat at 20 mg/kg, po measured upto 24 hrs by LC-MS/MS analysis. More on the design: route oral, dose 20 mg/kg, time <=24. It counts as ADME, organism-based. To be noted: in vivo.
Series [11] in a line: Tmax in Sprague-Dawley rat at 20 mg/kg, po measured upto 24 hrs by LC-MS/MS analysis. The following applies: in vivo. It counts as ADME, organism-based.
Series [12] in a line: Drug accumulation in Sprague-Dawley rat plasma at 20 mg/kg, po administered once per week for 4 weeks in presence of 10 mg/kg encequidar by LC-MS/MS analysis. The following applies: in vivo, 672 h. It is filed as ADME, organism-based.
The nature of series [13]: Ratio of drug concentration in BALB/c mouse large intestine to plasma at 20 mg/kg, po measured upto 24 hrs in presence of 10 mg/kg encequidar by LC-MS/MS analysis. It is filed as ADME, organism-based.
The nature of series [14]: Ratio of drug concentration in BALB/c mouse spleen to plasma at 20 mg/kg, po measured upto 24 hrs in presence of 10 mg/kg encequidar by LC-MS/MS analysis. It counts as ADME, organism-based.
Series [15] deals with MDA-MB-231. As to the kind of experiment: Antitumor activity against human MDA-MB-231 cells xenografted in athymic nude mouse assessed as reduction in median number of days for tumor to reach two tumor mass doubling at 20 mg/kg, po administered every other day for 4 doses in presence of 8 mg/kg encequidar and monitored for 70 to 82 days (reference value: 13.1 day). It counts as functional. The following applies: time 70-82 day.

Series [16] is described as follows: Toxicity in athymic nude mouse xenografted with human MDA-MB-231 cells assessed as reduction in body weight at 30 mg/kg, po administered every other day for 4 doses in presence of 12 mg/kg encequidar and monitored for 70 to 82 days. It is filed as organism-based. To be noted: in vivo, time 70-82 day. On the set-up: scale not given: the % may be the effect or the level left. The gist of the method:
(§1)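 Female athymic NCr-nu mice (n = 10/group) bearing subcutaneous MDA-MB-231 xenografts were treated from day 8. […] Individual body weights were monitored for 82 days after implantation.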
In general terms: In xenograft studies the graft and the host belong to different species.

Series [17] in a line: Toxicity in athymic nude mouse xenografted with human MDA-MB-231 cells assessed as reduction in body weight at 40 mg/kg, po administered every other day for 4 doses in presence of 16 mg/kg encequidar and monitored for 70 to 82 days. It counts as organism-based. On the set-up: scale not given: the % may be the effect or the level left. To be noted: in vivo, time 70-82 day. The essentials: as §1

The subject of series [18] is NCI-H460. As to the kind of experiment: Antitumor activity against human NCI-H460 cells xenografted in athymic nude mouse assessed as median tumor growth delay at 18 mg/kg, iv administered every other day for 4 doses and monitored for 48 days. It counts as functional. The following applies: time 48 day. The gist of the method:
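Female athymic NCr-nu mice carried subcutaneous NCI-H460 xenografts. […] Tumor weights and body weights were followed for 48 days after implantation. Read-out was median tumor growth delay.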

Series [19] can be described thus: Neurotoxicity in Sprague-Dawley rat assessed as reduction in nociceptive threshold at 6 mg/kg, iv measured after day 5, 7, 11 and 14. It counts as toxicity, organism-based. To be noted: in vivo. The essentials:
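Healthy rats received IV paclitaxel (Taxol) at 0 (vehicle), 3 or 6 mg/kg, four times at 2-day intervals (cumulative 12 or 24 mg/kg), n = 5/group. Paw pressure threshold (mmHg to elicit response, back paws) was measured by Randall–Selitto test. Data were analysed by one-way ANOVA, then Dunnett's test versus control.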

Sequence of Cytochrome P450 3A4 (P08684 whole entry): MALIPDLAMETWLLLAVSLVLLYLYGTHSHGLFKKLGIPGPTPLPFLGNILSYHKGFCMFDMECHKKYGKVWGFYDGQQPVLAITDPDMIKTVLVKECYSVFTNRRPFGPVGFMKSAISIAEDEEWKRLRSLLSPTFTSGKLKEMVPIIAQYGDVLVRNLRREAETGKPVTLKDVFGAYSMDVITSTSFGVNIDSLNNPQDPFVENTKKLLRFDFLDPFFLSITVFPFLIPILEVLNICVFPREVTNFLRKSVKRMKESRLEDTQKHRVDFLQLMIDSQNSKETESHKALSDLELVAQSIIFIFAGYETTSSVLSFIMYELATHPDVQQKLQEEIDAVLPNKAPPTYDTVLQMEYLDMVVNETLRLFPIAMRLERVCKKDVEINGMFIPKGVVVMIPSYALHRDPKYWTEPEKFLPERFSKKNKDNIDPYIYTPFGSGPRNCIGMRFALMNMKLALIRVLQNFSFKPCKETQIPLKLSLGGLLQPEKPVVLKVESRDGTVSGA
Sequence of ATP-binding cassette sub-family C member 3 (O15438 whole entry): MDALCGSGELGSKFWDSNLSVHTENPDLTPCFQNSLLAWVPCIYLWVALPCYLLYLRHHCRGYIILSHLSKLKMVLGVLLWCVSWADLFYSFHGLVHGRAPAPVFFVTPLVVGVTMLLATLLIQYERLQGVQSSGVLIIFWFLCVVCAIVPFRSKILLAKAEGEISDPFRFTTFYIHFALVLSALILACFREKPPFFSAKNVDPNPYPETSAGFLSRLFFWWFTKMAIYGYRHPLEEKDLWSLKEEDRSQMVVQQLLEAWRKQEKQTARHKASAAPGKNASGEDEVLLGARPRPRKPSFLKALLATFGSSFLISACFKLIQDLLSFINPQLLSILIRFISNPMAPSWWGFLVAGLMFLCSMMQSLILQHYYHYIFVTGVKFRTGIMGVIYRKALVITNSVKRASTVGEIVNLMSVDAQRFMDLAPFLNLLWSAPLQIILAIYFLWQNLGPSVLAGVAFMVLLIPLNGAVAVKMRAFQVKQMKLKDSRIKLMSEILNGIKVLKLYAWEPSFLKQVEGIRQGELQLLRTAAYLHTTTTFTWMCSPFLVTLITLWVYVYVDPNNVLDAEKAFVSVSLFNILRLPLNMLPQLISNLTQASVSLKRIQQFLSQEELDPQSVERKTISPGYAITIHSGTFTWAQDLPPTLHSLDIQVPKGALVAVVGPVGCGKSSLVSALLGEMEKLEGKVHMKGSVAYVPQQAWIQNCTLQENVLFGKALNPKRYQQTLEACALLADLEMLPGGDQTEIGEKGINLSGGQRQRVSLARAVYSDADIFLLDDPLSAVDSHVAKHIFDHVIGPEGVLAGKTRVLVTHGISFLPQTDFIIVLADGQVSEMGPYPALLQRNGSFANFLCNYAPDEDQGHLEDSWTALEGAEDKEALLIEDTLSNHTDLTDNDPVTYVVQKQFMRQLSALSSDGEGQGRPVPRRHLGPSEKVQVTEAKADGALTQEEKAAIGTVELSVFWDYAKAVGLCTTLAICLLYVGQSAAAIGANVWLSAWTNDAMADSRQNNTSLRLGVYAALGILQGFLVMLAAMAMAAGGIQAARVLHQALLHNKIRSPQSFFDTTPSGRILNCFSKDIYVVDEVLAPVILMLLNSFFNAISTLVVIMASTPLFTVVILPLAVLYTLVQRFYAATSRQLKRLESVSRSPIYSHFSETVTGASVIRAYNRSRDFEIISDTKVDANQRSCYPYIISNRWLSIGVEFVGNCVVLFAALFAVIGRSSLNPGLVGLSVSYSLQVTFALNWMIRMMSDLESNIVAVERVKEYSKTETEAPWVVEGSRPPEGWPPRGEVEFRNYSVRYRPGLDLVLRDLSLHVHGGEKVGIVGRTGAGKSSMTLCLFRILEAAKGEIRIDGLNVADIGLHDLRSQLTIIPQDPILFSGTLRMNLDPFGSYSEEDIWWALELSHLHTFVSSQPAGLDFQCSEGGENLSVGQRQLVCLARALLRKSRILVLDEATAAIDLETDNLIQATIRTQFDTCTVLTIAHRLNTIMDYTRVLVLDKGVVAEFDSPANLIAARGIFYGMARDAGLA

As a reminder, the IC50 is the point on the concentration scale where inhibition reaches its midpoint. Broadly, the AUC(0-t) is exposure summed from dosing to a finite time, without extrapolation to infinity. In the case of `COc1cc2c(cc1OC)CN(CCc1ccc(-n3nnc(-c4cc(OC)c(OC)cc4NC(=O)c4cc(=O)c5ccccc5o4)n3)cc1)CC2`, the half-inhibitory concentration (IC50) in [1] is over 100 µM. For the same molecule, the “inhibition (INH)” value in series [2] is given as under 50%. Further, the AUC(0-t) at 48 h in series [3] is 129 ng·h/mL. In addition, the Drug metabolism entry is listed as “Metabolite_Detected” in series [4] and “Metabolite_Notdetected” in series [5]. Also, the Activity entry in series [6] was “Toxic”. Further, the Drug uptake result in series [7] is given as “Active”.

As a reminder, the clearance is the rate of elimination divided by the concentration. The Vd is a proportionality between amount in the body and measured concentration, not a real space. For orientation: Cmax means the highest concentration seen after dosing. The Tmax is the time at which the peak concentration occurs. Usually Kp stands for tissue or fluid exposure divided by exposure in the circulation. In series [8], `CC(=O)O[C@H]1C(=O)[C@@]2(C)[C@H]([C@H](OC(=O)c3ccccc3)[C@]3(O)C[C@H](OC(=O)[C@H](O)[C@@H](NC(=O)c4ccccc4)c4ccccc4)C(C)=C1C3(C)C)[C@]1(OC(C)=O)CO[C@@H]1C[C@@H]2O` [PACLITAXEL] had a clearance of 35 mL/min. For the same molecule, the Vd in series [9] was determined as 23.6 L/kg. In series [10], the Cmax turned out to be 127 ng/mL. Also, in [11], the Tmax was determined as 54 min. Also, the Drug uptake entry in [12] was “Not Active”. The Kp at 24 h in [13] and in series [14] was over 1 each time. Besides, the Time amounted to 15.1 days in series [15] and 8.5 days in series [18]. For the same molecule, the Activity was 5% in [16], 5% in series [17] and “Toxic” in series [19].
